Data reported in ChEMBL document CHEMBL1135842, “Synthesis and biological activity of polygalloyl-dendrimers as stable tannic acid mimics” (Bioorg Med Chem Lett, 2002).

Assays:
[1] = Effective dose required for antioxidant activity was measured as dose giving 50% decolorization of 2,2-diphenyl-1-picryl-hydrazyl (DPPH); format: functional
Outline: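 DPPH radical scavenging: compounds serially diluted ([…]), incubated with […] in 75% ethanol for 15 min at room temperature; absorbance read at 550 nm. ED50 (dose giving 50% decolorization) obtained by linear regression of absorbance curves; means of five experiments, SEM reported.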

[2] = The degree of collagen cross-linking by hydrothermal shrinkage temperature was determined; format: functional
Outline: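 Purified skin collagen matrices incubated 48 h at room temperature with samples at 4 mM in 85% glycerol; hydrothermal shrinkage onset temperature (Ts) recorded, with untreated matrix as reference. Means of five experiments with SEM; significance versus tannic acid at p<0.05.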

SMILES | ED50 [1] [µM] | Ts [2] [°C]
O=C(OC[C@H]1O[C@@H](OC(=O)c2cc(O)c(O)c(OC(=O)c3cc(O)c(O)c(O)c3)c2)[C@H](OC(=O)c2cc(O)c(O)c(OC(=O)c3cc(O)c(O)c(O)c3)c2)[C@@H](OC(=O)c2cc(O)c(O)c(OC(=O)c3cc(O)c(O)c(O)c3)c2)[C@@H]1OC(=O)c1cc(O)c(O)c(OC(=O)c2cc(O)c(O)c(O)c2)c1)c1cc(O)c(O)c(OC(=O)c2cc(O)c(O)c(O)c2)c1 | 2.9 | 59.5
O=C(O)c1cc(O)c(O)c(O)c1 | 14.3 | 57.5
O=C(O)c1cc(OCCNC(=O)c2cc(OCCNC(=O)c3cc(O)c(O)c(O)c3)cc(OCCNC(=O)c3cc(O)c(O)c(O)c3)c2)cc(OCCNC(=O)c2cc(OCCNC(=O)c3cc(O)c(O)c(O)c3)cc(OCCNC(=O)c3cc(O)c(O)c(O)c3)c2)c1 | 7.4 | 57.9
O=C(O)c1cc(OCCNC(=O)c2cc(O)c(O)c(O)c2)cc(OCCNC(=O)c2cc(O)c(O)c(O)c2)c1 | 13.7 | 58.4
O=C(O)c1cc(OCCNC(=O)c2cc(OCCNC(=O)c3cc(OCCNC(=O)c4cc(O)c(O)c(O)c4)cc(OCCNC(=O)c4cc(O)c(O)c(O)c4)c3)cc(OCCNC(=O)c3cc(OCCNC(=O)c4cc(O)c(O)c(O)c4)cc(OCCNC(=O)c4cc(O)c(O)c(O)c4)c3)c2)cc(OCCNC(=O)c2cc(OCCNC(=O)c3cc(OCCNC(=O)c4cc(O)c(O)c(O)c4)cc(OCCNC(=O)c4cc(O)c(O)c(O)c4)c3)cc(OCCNC(=O)c3cc(OCCNC(=O)c4cc(O)c(O)c(O)c4)cc(OCCNC(=O)c4cc(O)c(O)c(O)c4)c3)c2)c1 | 4.7 | 57
